We go through six compounds from ChEMBL document CHEMBL1129630, “Synthesis and structure-activity relationships of retinoid X receptor selective diaryl sulfide analogs of retinoic acid” (J Med Chem, 1996).

Molecules are shown by their SMILES. pEC50, pIC50, pKd: −log10 of the molar value.

One assay concerns HL-60. Description: Induction of transglutaminase (TGase) activity in HL-60 cells. The note with it: Homo sapiens.
Another assay is filed under the species Mus musculus. Description: Inhibition of Chondrogenesis in day 11 embryonic limb bud cells. The note with it: 264 h.
For assay [1], the target named is T1, Retinoic acid receptor RXR-beta (Mus musculus, UniProt P28704).
T1 sequence (P28704 whole entry): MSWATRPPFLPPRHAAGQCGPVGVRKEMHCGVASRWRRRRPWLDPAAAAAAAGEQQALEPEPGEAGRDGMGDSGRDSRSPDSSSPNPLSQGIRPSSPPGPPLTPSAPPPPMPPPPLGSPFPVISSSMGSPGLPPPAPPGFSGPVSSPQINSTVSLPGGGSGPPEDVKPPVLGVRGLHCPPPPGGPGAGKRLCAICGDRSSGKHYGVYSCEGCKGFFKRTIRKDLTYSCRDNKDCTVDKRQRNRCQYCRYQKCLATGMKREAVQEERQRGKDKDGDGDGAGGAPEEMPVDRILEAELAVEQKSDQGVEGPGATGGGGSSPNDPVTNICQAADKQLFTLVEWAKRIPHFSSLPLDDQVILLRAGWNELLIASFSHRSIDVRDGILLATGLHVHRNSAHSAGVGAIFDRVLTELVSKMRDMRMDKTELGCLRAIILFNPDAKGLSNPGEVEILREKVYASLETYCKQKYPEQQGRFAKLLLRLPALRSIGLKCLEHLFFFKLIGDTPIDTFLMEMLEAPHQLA
Description: Dissociation constant for binding to Retinoid X receptor beta. In a few lines: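 Competitive binding assay measuring displacement at the RXRβ receptor subtype.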

For assay [2], the target named is T2, Retinoic acid receptor beta (Mus musculus, UniProt P22605).
T2 sequence (P22605 whole entry): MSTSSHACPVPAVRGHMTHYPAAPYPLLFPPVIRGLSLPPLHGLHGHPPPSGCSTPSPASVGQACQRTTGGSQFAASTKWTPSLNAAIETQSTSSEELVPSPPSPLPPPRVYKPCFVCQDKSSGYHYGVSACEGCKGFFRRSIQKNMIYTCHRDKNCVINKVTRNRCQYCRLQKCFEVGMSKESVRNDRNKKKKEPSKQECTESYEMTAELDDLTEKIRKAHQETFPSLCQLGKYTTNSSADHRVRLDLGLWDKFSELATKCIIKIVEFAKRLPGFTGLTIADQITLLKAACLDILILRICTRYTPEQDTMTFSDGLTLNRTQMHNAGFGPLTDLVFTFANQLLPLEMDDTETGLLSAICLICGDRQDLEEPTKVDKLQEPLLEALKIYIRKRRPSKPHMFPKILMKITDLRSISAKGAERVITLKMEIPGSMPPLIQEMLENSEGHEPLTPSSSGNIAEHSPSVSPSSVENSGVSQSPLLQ
Description: Dissociation constant for binding to Retinoic acid receptor beta. An outline of the steps: (§1)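 Competitive binding assays against each receptor subtype, with Kd values taken from competition.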

Assay [3] has as its target T3, Retinoic acid receptor RXR-gamma (Mus musculus, UniProt P28705).
T3 sequence (P28705 whole entry): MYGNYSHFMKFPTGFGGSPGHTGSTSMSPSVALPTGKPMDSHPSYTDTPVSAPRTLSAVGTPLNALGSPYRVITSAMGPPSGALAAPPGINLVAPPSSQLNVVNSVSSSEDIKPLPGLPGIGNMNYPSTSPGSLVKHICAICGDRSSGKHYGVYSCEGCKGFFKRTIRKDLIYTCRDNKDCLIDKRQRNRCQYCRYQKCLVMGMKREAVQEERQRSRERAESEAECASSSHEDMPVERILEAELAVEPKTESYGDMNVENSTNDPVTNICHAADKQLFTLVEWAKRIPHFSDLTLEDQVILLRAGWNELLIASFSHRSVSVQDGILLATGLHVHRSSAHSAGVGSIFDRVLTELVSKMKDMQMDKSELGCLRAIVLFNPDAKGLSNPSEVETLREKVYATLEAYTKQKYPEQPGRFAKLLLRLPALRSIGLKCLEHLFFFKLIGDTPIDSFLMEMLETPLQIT
Description: Dissociation constant for binding to Retinoid X receptor gamma. An outline of the steps: as §1

The target of assay [4] is T4, Retinoic acid receptor alpha (Mus musculus, UniProt P11416).
T4 sequence (P11416 whole entry): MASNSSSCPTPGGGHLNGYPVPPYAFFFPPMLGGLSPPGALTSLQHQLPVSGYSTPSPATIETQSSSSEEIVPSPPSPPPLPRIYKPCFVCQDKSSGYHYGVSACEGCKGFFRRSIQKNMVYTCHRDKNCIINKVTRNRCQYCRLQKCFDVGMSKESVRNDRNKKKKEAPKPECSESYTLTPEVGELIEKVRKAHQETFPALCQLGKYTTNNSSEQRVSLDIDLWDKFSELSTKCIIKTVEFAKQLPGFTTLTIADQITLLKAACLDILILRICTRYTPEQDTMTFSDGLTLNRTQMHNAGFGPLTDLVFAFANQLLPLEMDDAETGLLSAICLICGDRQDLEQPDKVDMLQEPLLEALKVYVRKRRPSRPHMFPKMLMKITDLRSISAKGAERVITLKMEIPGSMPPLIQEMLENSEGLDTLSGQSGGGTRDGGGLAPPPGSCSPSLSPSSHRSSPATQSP
Description: Dissociation constant for binding to Retinoic acid receptor alpha. The assay is classed as single protein. An outline of the steps: as §1

The target of assay [5] is T5, Retinoic acid receptor RXR-beta (Homo sapiens, UniProt P28702).
T5 sequence (P28702 whole entry): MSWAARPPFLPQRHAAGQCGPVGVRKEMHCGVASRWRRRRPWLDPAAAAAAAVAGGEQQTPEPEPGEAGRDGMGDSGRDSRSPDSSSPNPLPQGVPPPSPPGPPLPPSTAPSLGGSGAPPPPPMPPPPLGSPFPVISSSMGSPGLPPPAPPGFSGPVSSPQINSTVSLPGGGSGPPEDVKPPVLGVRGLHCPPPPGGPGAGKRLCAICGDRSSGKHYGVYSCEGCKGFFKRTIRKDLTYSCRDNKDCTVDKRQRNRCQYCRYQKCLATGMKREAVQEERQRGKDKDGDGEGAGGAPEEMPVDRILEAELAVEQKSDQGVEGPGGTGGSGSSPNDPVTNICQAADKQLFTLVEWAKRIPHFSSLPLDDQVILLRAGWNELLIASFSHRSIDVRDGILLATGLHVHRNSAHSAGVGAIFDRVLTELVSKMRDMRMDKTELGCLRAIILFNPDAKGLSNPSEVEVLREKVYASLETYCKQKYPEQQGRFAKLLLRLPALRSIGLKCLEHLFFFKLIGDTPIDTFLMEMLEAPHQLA
Description: Transcriptional activation of Retinoid X receptor RXR beta. The arrangement: species or system Cercopithecidae. An outline of the steps: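 CV-1 cells transiently cotransfected with the receptor construct and a reporter gene, with induced transcription measured. Activity is normalized to all-trans RA.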

Turning to `Cc1cc2c(cc1Sc1ccc(C(=O)O)cn1)C(C)(C)CCC2(C)C`, in the assay with HL-60, the pEC50 was 7.00. Besides, the negative-log IC50 (pIC50) in the assay listed under Mus musculus was 6.00. For the same compound, in assay [1], the pKd was 7.06.

For `Cc1cc2c(cc1Sc1ncc(C(=O)O)s1)C(C)(C)CCC2(C)C`, the pKd in assay [2], in assay [3], in assay [4] and in assay [1] was 6.00 in each case. In assay [5], this compound had a negative logarithm of the EC50 (pEC50) of 5.89.

Regarding `Cc1cc2c(cc1S(=O)(=O)c1ccc(C(=O)O)cc1)C(C)(C)CCC2(C)C`, the results for the pKd in assay [2], in assay [3] and in assay [4] were under 5.00, 5.40 and under 5.00, respectively.

As to `Cc1cc2c(cc1Sc1ccc(C(=O)O)cc1)C(C)(C)CCC2(C)C`, the pEC50 with HL-60 was 6.70; in assay [5] it was 6.52. The compound also had a pIC50 in the assay filed under Mus musculus of 6.04. In addition, the pKd in assay [2] and in assay [4] was under 5.00 throughout.

In the case of `CC1(C)CCC(C)(C)c2cc(Sc3ccc(C(=O)O)cc3)ccc21`, the results for the pKd in assay [2], in assay [4] and in assay [1] were 5.37, 5.39 and 5.51, respectively.

In the case of `Cc1cc2c(cc1[S+]([O-])c1ccc(C(=O)O)cc1)C(C)(C)CCC2(C)C` (centres undefined), the pKd in assay [2], in assay [3], in assay [4] and in assay [1] was under 5.00 in each case. This compound also gave a pEC50 in assay [5] of 5.52.
